Data set [1] has as its target T1, Renin (Homo sapiens, UniProt P00797).
T1 sequence (P00797 whole entry): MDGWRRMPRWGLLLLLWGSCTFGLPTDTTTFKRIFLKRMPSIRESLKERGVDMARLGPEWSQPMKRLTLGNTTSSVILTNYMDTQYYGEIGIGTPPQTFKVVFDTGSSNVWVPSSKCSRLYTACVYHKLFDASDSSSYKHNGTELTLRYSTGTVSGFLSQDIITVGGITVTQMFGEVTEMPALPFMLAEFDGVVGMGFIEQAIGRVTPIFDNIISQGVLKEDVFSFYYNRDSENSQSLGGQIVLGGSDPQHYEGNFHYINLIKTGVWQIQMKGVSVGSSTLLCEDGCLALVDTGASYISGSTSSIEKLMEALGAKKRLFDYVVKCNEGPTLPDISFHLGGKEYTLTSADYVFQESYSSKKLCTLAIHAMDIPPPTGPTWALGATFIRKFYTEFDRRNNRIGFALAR
Description: Inhibition of human recombinant renin using DNP-Lys-His-Pro-Phe-His-Leu-Val-Ile-His-D,L-Amp as substrate after 3 hrs by fluorimetry. The method, boiled down: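 Human recombinant renin at 100 pM incubated with or without inhibitor and 6 µM Q-FRET substrate in 50 mM MOPS, 100 mM NaCl, pH 7.4, 0.002% Tween, 37 °C for 3 h. Fluorescence read at 0 and 3 h (ex 328 nm, em 388 nm). Values are means of at least two experiments.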

The target of data set [2] is T1, Renin. In words: Inhibition of human recombinant renin using QXL520-Lys-His-Pro-Phe-His-Leu-Val-Ile-His-Lys-(5-FAM) as substrate preincubated for 10 mins prior to substrate addition measure after 1 hr by fluorimetry in the presence of human plasma. The method, boiled down: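 Frozen human EDTA-plasma thawed and centrifuged at 2900 g for 15 min. Recombinant human renin was added to the supernatant at 1 nM nominal, and inhibitor preincubation was 10 min at 37 °C. Q-FRET substrate was added in Tris/EDTA pH 7.2, then incubated 1 h at 37 °C. Fluorescence read at 0 and 1 h (ex 490 nm, em 520 nm). Means of at least two experiments.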

Data set [3] addresses T2, CYP3A4 (Homo sapiens, UniProt P08684). In words: Reversible inhibition of CYP3A4 using testosterone as substrate assessed as remaining activity at 10 uM. It counts as ADME. The conditions noted are these: probe testosterone; read-out: Activity.
Data set [4] addresses T2, CYP3A4. Description: Time dependent inhibition of CYP3A4 using testosterone as substrate at 10 uM for 30 mins. The class given is ADME. The conditions noted are these: probe testosterone. The method, boiled down: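 CYP3A4 conversion of testosterone (250 µM) to 6β-hydroxytestosterone compared before and after a 30 min preincubation with compound in DMSO. Result expressed as percentage activity loss; 0% change means no measurable time-dependent inhibition.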

The target of data set [5] is Voltage-gated inwardly rectifying potassium channel KCNH2 (Homo sapiens, UniProt Q12809). Description: Inhibition of human ERG.
Voltage-gated inwardly rectifying potassium channel KCNH2, sequence (Q12809 whole entry): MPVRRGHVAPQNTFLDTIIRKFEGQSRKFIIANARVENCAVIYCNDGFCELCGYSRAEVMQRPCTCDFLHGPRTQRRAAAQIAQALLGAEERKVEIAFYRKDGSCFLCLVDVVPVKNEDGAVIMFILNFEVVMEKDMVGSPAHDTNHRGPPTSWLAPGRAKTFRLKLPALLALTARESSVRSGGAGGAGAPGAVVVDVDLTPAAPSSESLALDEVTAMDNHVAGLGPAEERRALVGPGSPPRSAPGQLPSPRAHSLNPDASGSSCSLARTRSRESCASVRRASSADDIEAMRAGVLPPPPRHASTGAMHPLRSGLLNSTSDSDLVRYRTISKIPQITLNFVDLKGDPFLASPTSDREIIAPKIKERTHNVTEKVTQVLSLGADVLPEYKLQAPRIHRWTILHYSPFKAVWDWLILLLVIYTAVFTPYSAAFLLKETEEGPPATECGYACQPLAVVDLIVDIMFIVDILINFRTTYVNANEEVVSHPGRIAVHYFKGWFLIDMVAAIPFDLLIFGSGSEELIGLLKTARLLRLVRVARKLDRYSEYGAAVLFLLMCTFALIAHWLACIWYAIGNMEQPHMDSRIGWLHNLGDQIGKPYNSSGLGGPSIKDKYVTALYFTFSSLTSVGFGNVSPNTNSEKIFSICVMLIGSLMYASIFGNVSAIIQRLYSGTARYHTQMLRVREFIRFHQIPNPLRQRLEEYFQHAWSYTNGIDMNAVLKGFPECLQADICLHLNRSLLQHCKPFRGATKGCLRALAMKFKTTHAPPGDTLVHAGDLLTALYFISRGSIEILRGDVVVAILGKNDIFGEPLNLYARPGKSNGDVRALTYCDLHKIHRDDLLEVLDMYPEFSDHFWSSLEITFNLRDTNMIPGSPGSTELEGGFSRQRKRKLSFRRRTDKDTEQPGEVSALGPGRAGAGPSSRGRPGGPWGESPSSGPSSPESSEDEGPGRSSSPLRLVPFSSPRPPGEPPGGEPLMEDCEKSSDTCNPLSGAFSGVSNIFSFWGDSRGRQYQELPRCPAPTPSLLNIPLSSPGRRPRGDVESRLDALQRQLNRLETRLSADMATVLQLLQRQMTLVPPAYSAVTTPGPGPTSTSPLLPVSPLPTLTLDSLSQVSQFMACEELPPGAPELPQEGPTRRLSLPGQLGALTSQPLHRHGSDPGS
Data set [6] can be described thus: Cmax in Sprague-Dawley rat at 30 mg/kg, po and 5 mg/kg, iv. The conditions noted are these: in vivo. It counts as ADME, organism-based.
Data set [7] in a line: Oral bioavailability in Sprague-Dawley rat at 30 mg/kg. The class given is ADME, organism-based. The conditions noted are these: in vivo.
Data set [8] in a line: Clearance in Sprague-Dawley rat at 30 mg/kg, po and 5 mg/kg, iv. The class given is ADME, organism-based. The conditions noted are these: in vivo.
Data set [9] is described as follows: Half life in Sprague-Dawley rat at 30 mg/kg, po and 5 mg/kg, iv. It counts as ADME, organism-based. Particulars: in vivo.
Data set [10] in a line: Volume of distribution at steady state in Sprague-Dawley rat at 30 mg/kg, po and 5 mg/kg, iv. The conditions noted are these: in vivo, read-out: Vdss. The class given is ADME, organism-based.
Data set [11] in a line: Oral bioavailability in Beagle dog at 3 mg/kg. The conditions noted are these: in vivo. It counts as ADME, organism-based, Canis lupus familiaris.
Data set [12] can be described thus: Cmax in Beagle dog at 3 mg/kg, po and 1 mg/kg, iv. The class given is ADME, organism-based, Canis lupus familiaris. Particulars: in vivo.
A short description of data set [13]: Clearance in Beagle dog at 3 mg/kg, po and 1 mg/kg, iv. The class given is ADME, organism-based, Canis lupus familiaris. The conditions noted are these: in vivo.
Data set [14] can be described thus: Half life in Beagle dog at 3 mg/kg, po and 1 mg/kg, iv. The class given is ADME, organism-based, Canis lupus familiaris. Particulars: in vivo.
Data set [15] in a line: Volume of distribution at steady state in Beagle dog at 3 mg/kg, po and 1 mg/kg, iv. The class given is ADME, organism-based, Canis lupus familiaris. The conditions noted are these: in vivo, read-out: Vdss.
For data set [16], the system named is Rattus norvegicus. In words: Antihypertensive activity in rat dTGR model expressing human renin and angiotensinogen assessed as decrease in blood pressure at 10 mg/kg, po. It counts as functional.
The subject of data set [17] is Rattus norvegicus. Description: Antihypertensive activity in rat dTGR model expressing human renin and angiotensinogen assessed as time of blood pressure lowering effect at 10 mg/kg, po. The class given is functional.

Broadly, the IC50 is the concentration needed to halve the response being measured. By inhibition is commonly meant the change of the read-out against control, counted positive when it falls. Read a low inhibition as little suppression. The Cmax is the peak of the concentration-time curve. As a reminder, the bioavailability is the share of a dose that reaches the circulation, judged against a reference dose that is usually intravenous. Higher therefore signals much systemic uptake. By half-life is commonly meant how long it takes for the measured level to halve. Read a high half-life as slow decline.

T2 sequence (P08684 whole entry): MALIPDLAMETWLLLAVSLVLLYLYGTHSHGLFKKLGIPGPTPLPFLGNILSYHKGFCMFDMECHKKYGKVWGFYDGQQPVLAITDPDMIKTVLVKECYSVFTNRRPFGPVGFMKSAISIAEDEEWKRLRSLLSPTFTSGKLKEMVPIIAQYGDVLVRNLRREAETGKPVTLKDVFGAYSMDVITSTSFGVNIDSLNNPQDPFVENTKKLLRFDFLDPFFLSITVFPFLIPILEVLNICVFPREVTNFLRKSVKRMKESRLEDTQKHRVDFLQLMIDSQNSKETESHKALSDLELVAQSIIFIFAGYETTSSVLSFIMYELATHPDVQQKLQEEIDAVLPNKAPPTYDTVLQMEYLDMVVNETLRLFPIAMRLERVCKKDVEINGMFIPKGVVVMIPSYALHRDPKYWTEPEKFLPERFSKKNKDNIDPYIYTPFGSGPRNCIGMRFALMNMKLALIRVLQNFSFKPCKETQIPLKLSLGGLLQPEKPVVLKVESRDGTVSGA

Turning to `CC(=O)NCCc1ccccc1-c1ccc([C@H]2CNCC[C@@H]2c2ccc(F)c(F)c2)c(Cl)c1`, the concentration for half-maximal inhibition (IC50) at Renin [1] worked out at 0.5 nM; at Renin [2] it was 7.5 nM. In addition, at CYP3A4 [3], the activity at 10 µM was found to be 98%. The inhibition at 0.5 h, 10 µM against CYP3A4 [4] was found to be 49%.
Taken in the same sequence, the figures for `CC(=O)NCCc1ccccc1-c1ccc([C@H]2CNCC[C@@H]2c2cccnc2)c(Cl)c1` were 1.4 nM, 3.6 nM, 98% and 55%.
For `CC(=O)NCCc1ccccc1-c1ccc([C@H]2CNCC[C@@]23OCc2cc(F)c(F)cc23)c(C)c1`, the IC50 on Renin [1] stood at 0.17 nM; at Renin [2] it was 1.3 nM; in [5], 5100 nM. Further, the activity at 10 µM at CYP3A4 [3] stood at 88%. The molecule further showed an inhibition at 0.5 h, 10 µM at CYP3A4 [4] of 68%.
As to `COCC(F)(F)COCc1ccc([C@@]2(O)CCNC[C@@H]2c2ccc(-c3ccccc3CCNC(C)=O)cc2C)cc1`, in data set [5], inhibition was half-maximal at 9800 nM (IC50). On CYP3A4 [3], the activity at 10 µM was 76%. Further, the inhibition at 0.5 h, 10 µM on CYP3A4 [4] is 37%.
In turn, `CC(=O)NCCc1ccccc1-c1ccc([C@H]2CNCC[C@@H]2c2ccn(C)c(=O)c2)c(Cl)c1` displayed a half-inhibitory concentration (IC50) in data set [5] of 5800 nM. In addition, the activity at 10 µM at CYP3A4 [3] worked out at 97%. This molecule yielded an inhibition at 0.5 h, 10 µM against CYP3A4 [4] of 0%.
Take `CCC(=O)NCCc1ccccc1-c1ccc([C@H]2CNCC[C@@H]2c2ccn(C)c(=O)c2)c(Cl)c1`: the IC50 at Renin [1] turned out to be 4.8 nM; on Renin [2] it was 8 nM; in data set [5], 2800 nM. In addition, at CYP3A4 [3], the activity at 10 µM amounted to 92%. The molecule also yielded an inhibition at 0.5 h, 10 µM against CYP3A4 [4] of 21%.
As for `COC(=O)NCCc1ccccc1-c1ccc([C@H]2CNCC[C@@H]2c2ccn(C)c(=O)c2)c(Cl)c1`, the concentration for half-maximal inhibition (IC50) is 3.52 nM at Renin [1] and 6.1 nM on Renin [2]. In addition, at CYP3A4 [3], the activity at 10 µM was found to be 92%. Moreover, on CYP3A4 [4], the inhibition at 0.5 h, 10 µM came to 46%.
On to `CCOC(=O)NCCc1ccccc1-c1ccc([C@H]2CNCC[C@@H]2c2ccn(C)c(=O)c2)c(Cl)c1`, for which the IC50 stood at 11 nM on Renin [1], 28.2 nM on Renin [2] and 3200 nM in data set [5]. In addition, the activity at 10 µM at CYP3A4 [3] turned out to be 91%. Also, the inhibition at 0.5 h, 10 µM at CYP3A4 [4] is 58%.
`COCC(=O)NCCc1ccccc1-c1ccc([C@H]2CNCC[C@@H]2c2ccn(C)c(=O)c2)c(Cl)c1`: the IC50 at Renin [1] is 73.8 nM; at Renin [2], 97.4 nM.
For the molecule `CC(=O)NCCc1ccccc1-c1ccc([C@H]2CNCC[C@]2(O)c2ccc(F)c(F)c2)c(C)c1`, the 50% inhibitory concentration (IC50) was determined as 0.5 nM at Renin [1], 4.95 nM at Renin [2] and 4200 nM in data set [5]. The activity at 10 µM at CYP3A4 [3] came to 87%. The inhibition at 0.5 h, 10 µM on CYP3A4 [4] was determined as 40%.
Taken in the same sequence, the figures for `CC(=O)NCCc1ccccc1-c1ccc([C@H]2CNCC[C@@]23OC(=O)c2cc(F)c(F)cc23)c(C)c1` were 0.14 nM, 1.6 nM, 12900 nM, 80% and 88%.
As to `COC[C@H](C)COCc1ccc([C@@]2(O)CCNC[C@@H]2c2ccc(-c3ccccc3CCNC(C)=O)cc2C)cc1`, the IC50 in data set [5] stood at 9000 nM. Moreover, at CYP3A4 [3], the activity at 10 µM turned out to be 88%. The molecule also registered an inhibition at 0.5 h, 10 µM at CYP3A4 [4] of 72%.
As for `CC(=O)NCCc1ccccc1-c1ccc([C@@H](CN)Cc2ccc(OCCOc3c(Cl)cc(C)cc3Cl)cc2)c(C)c1.Cl`, the activity at 10 µM on CYP3A4 [3] is 53%. The molecule also had an inhibition at 0.5 h, 10 µM against CYP3A4 [4] of 74%. The molecule also gave a Cmax in data set [6] of 440 nM.
Take `CC(=O)NCCc1ccccc1-c1ccc([C@H]2CNCC[C@@H]2c2ccn(C)c(=O)c2)c(Cl)c1.Cl`: the bioavailability in data set [7] stood at 12%; in data set [11], 30%. Also, the Cmax in [6] was 450 nM; in data set [12], 350 nM. The clearance came out at 115 mL/min/kg in data set [8] and 24 mL/min/kg in data set [13]. In addition, the half-life in data set [9] was 4 h; in data set [14] it was 6.2 h. Moreover, the Vd was 25 L/kg in data set [10] and 4.6 L/kg in data set [15]. The Activity in the data set with Rattus norvegicus [16] was 32 mmHg. The Time with Rattus norvegicus [17] was determined as 24 h.

The values above are taken from ChEMBL document CHEMBL1955789, “3,4-Diarylpiperidines as potent renin inhibitors” (Bioorg Med Chem Lett, 2012).
